Screening results deposited in PubChem BioAssay by Broad Institute.
PDI turbidity = PDI (human) enzyme inhibition. P07237. PDI insulin aggregation turbidity, A650, 90 min. inhibition, % at 10 µM. 350,000 tested, 0.052% active. AID 588391;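 active = mean inhibition across replicates of 30% or more, whatever share of single replicates reach that level; inconclusive = mean inhibition below 30% while every single replicate reaches 30%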
Target sequence (P07237 whole entry, looked up): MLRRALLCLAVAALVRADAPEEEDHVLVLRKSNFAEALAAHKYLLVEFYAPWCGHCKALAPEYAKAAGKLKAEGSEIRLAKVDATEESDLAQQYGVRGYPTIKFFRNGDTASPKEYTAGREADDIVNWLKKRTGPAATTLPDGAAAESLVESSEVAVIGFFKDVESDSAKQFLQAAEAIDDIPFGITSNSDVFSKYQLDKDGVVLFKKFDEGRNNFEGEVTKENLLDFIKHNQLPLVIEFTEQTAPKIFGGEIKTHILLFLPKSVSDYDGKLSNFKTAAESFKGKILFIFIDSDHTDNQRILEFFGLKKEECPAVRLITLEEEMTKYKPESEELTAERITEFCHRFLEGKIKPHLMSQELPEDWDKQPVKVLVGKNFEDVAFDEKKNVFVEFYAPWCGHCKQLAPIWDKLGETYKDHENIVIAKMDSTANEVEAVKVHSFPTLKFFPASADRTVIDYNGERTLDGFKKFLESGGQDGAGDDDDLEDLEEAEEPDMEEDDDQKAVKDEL
HIV Env fusion = HIV envelope-mediated fusion inhibition; AID 651610; 360,000 tested, 1.1% active; inhibition, % at 12.3 µM; HeLa-JRFL Env/CEM21 cell fusion, luciferase;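 active = mean replicate inhibition score of at least 50 and every replicate individually at or above 50; inconclusive = only one of the two criteria met; inactive = mean below 50 and not all replicates reaching 50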
ERp5 inh = blocks human ERp5 reductase activity on insulin | inhibition, % at 9.99 µM | Q15084 | AID 651711 | ERp5 insulin aggregation, absorbance 650 nm, 90 min | 350,000 tested, 0.05% active;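 active = mean replicate inhibition above about 25%, with every replicate also reaching it, limit read from the data, passing the limit was not always enough; inconclusive = only one of those two criteria met; inactive = neither criterion met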
PvdQ acylase = P. aeruginosa PvdQ acylase inhibition; purified PvdQ acylase, fluorescence plate reader; 340,000 tested, 0.063% active; inhibition, % at 10 µM; in the data active = inhibition above about 30%, passing the limit was not always enough; inconclusive = no clear call, values can overlap the other calls
Ecoli rRNA inh = selective bacterial rRNA inhibition in E. coli. E. coli WT GFP vs humanized-ribosome RFP mutants, fluorescence, 24 h; active compounds read low; DMSO median 0, no signal -100. GFP signal change (wild-type ribosome), % (no concentration beside the values). 350,000 tested, 1.6% active. AID 720706;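 active = significant combined selectivity score with lowered wild-type GFP, culture density cut under 30%, mutant RFP and density less affected; inactive = any of these conditions unmet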
FN deposit inh = fibronectin deposition inhibition | inhibition, % at 12.6 µM | AID 743247 | AH1F fibroblasts, Alexa488-fibronectin deposition fluorescence, overnight | 350,000 tested, 0.086% active;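 active = mean inhibition across replicates of 30% or more, regardless of how many single replicates reach that level; inconclusive = mean under 30% yet at least half of replicates reach 30%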
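Material: AH1F fibroblast monolayer depositing Alexa488-labelled fibronectin into matrix | Input: 10000 AH1F cells/well | Medium: DMEM plus 2% serum, read in PBS | Reagent: Alexa488-fibronectin, 24 nM final in well | Compound dosing: One dose per compound, pinned | Schedule: 1 h adhesion, overnight exposure | Measured by: Fluorescence at 485 nm excitation, 525 nm emission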
AID977621 = growth inhibition of wild-type GFP E. coli, dose response, H69 mutant RFP, cherry-pick; shares compounds with Ecoli rRNA inh; E. coli wild-type GFP strain growth, fluorescence, 24 h; activity change, negative = inhibition at 50 µM; 1,900 tested, under 10 active;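 active = Wild-type ribosome reporter drop at least double the humanized mutant ribosome reporter drop, growth loss under a set limit; inconclusive = no clear call, values can overlap the other calls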;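 also: wild-type GFP and H69 mutant RFP strains grown together 50/50 in each well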
AID977628 = E. coli growth inhibition, wild-type GFP versus h24 humanized RFP strain, dose response, h24 mutant RFP vs wild-type GFP, cherry-pick; E. coli WT GFP strain growth, fluorescence, 24 h; 1,900 tested, under 10 active; shares compounds with Ecoli rRNA inh; activity change, negative = inhibition at 50 µM;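 active = compound lowering the normal-ribosome reporter at least twice as much as the humanized-ribosome reporter, growth loss under a set limit; inconclusive = no clear call, values can overlap the other calls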;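 also: wild-type GFP and h24 humanized RFP strains co-cultured 1 to 1 per well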
Of the large screens only hits and unclear results are named; the others gave an inactive call (follow-up assays come after a bar, where shown); ! = a repeat was not active. Compounds with a hit are over-represented: about 2.2% of the library has one in this group of screens.

COc1ccc(OC2C(=O)N(Cc3ccc4c(c3)OCO4)C2c2cccs2)cc1 (stereo unspecified)	HIV Env fusion 68, Ecoli rRNA inh -22 (no result: FN deposit inh) | AID977621 inactive
CCn1nc(C)cc1C(=O)N1CCCC(C(=O)c2ccc3ccccc3c2)C1 (stereo unspecified)	Ecoli rRNA inh -20 | AID977621 inactive
Cc1ccc(S(=O)(=O)N2CCCc3ccccc32)cc1	none (no result: PvdQ acylase)
COc1cccc(NC(=O)COC(=O)Cc2ccc(Br)cc2)c1	Ecoli rRNA inh -15 | AID977621 inconclusive | AID977628 inactive
Cc1ccc(C(=O)Nc2cccc(N(C)S(C)(=O)=O)c2)cc1S(=O)(=O)Nc1ccccc1	Ecoli rRNA inh -20 (no result: HIV Env fusion, FN deposit inh) | AID977621 inconclusive
CC(C)CN(C(=O)c1ccco1)c1nc2ccccc2s1	Ecoli rRNA inh -19 | AID977628 inconclusive
C[C@H](CO)N1C[C@H](C)[C@@H](CN(C)C)OCCCC[C@H](C)Oc2ccc(NC(=O)Nc3cccc4ccccc34)cc2C1=O	none (no result: PDI turbidity, PvdQ acylase, FN deposit inh) | AID977621 inactive | AID977628 inconclusive
C[C@H](CO)N1C[C@H](C)[C@H](CN(C)Cc2ccc(Cl)c(Cl)c2)Oc2c(NC(=O)Nc3cccc4ccccc34)cccc2C1=O	none (no result: PDI turbidity, HIV Env fusion, PvdQ acylase, FN deposit inh)
C[C@@H]1CCCCO[C@H](CN(C)C(=O)Nc2cccc3ccccc23)[C@H](C)CN([C@@H](C)CO)C(=O)c2cc(NC(=O)Nc3ccc(C(F)(F)F)cc3)ccc2O1	none (no result: PDI turbidity, PvdQ acylase, FN deposit inh)
O=C(C[C@@H]1C=C[C@@H](NS(=O)(=O)c2ccccc2)[C@@H](CO)O1)NCc1ccc(Cl)c(Cl)c1	none (no result: PDI turbidity, PvdQ acylase, FN deposit inh)
COc1ccc(CCNc2cc(N3CCN(C(=O)c4ccccc4F)CC3)ccc2[N+](=O)[O-])cc1OC	none (no result: HIV Env fusion, ERp5 inh, Ecoli rRNA inh, FN deposit inh)
CCN(CC)c1nc(Oc2ccc(C(=O)OC)cc2)nc(N2CCOCC2)n1	Ecoli rRNA inh -16 | AID977621 inactive | AID977628 inactive
CCc1c(O)nc(SCC(=O)Nc2ccc(OC)cc2)n(C2CCCCC2)c1=O	none (no result: ERp5 inh, Ecoli rRNA inh)
Cc1ccc(S(=O)(=O)N2CCCN(S(=O)(=O)c3ccccc3Br)CC2)cc1	Ecoli rRNA inh -17 | AID977621 inactive | AID977628 inconclusive
O=C(COC(=O)c1cc(Cl)ccc1[N+](=O)[O-])Nc1cccc2ccccc12	none
C[C@@H]1NS(=O)(=O)c2c(F)cccc2O[C@@H]1c1ccccc1	Ecoli rRNA inh -22 (no result: PDI turbidity, PvdQ acylase) | AID977628 inconclusive
Cc1cccc(OCCNc2ncccc2[N+](=O)[O-])c1	Ecoli rRNA inh -17 (no result: PvdQ acylase, FN deposit inh) | AID977621 inconclusive
Cc1cccc(N2CCN(Cc3nc(-c4ccc(F)cc4F)oc3C)CC2)n1	Ecoli rRNA inh -34 | AID977621 inactive | AID977628 inactive
Brc1cc2c(cc1Br)OCCOCCOCCO2	Ecoli rRNA inh -24 | AID977621 inconclusive
O=C(c1ccncc1)N1CC(=O)N2[C@H](C1)[C@@H](c1ccc(/C=C/c3ccccc3)cc1)[C@@H]2CO	none (no result: PDI turbidity, HIV Env fusion, PvdQ acylase, FN deposit inh)
COc1cccc(S(=O)(=O)N(C)C[C@@H]2Oc3cc(C#CCN(C)C)ccc3S(=O)(=O)N([C@@H](C)CO)C[C@H]2C)c1	none (no result: PDI turbidity, PvdQ acylase, FN deposit inh)
O=C(Nc1ccc2oc(-c3ccccc3)nc2c1)c1cc(-n2cnnc2)ccc1Cl	none
COc1ccc([C@@H]2[C@@H]3C(=O)N(C(C)(C)C)C(=O)[C@@H]3[C@]3(Cc4ccccc4)C(=O)N(c4ccc(C(F)(F)F)cc4)C(=O)N23)cc1	none
C[C@@H]1CCCCO[C@H](CN(C)C(=O)Nc2cccc3ccccc23)[C@H](C)CN([C@@H](C)CO)C(=O)c2cc(NC(=O)Nc3cccc4ccccc34)ccc2O1	none (no result: PDI turbidity, PvdQ acylase)
COc1ccc2c(c1)c(C(C)=O)c(C)n2CCc1ccc(OC)c(OC)c1	Ecoli rRNA inh -33 | AID977621 inactive
N#C/C(=N\Nc1ccc([N+](=O)[O-])cc1)C(=N)N1CCOCC1	none
Cc1cc2c([nH]c3ccccc32)c(C)n1	none
O=c1c2cc(Br)ccc2[nH]c(=S)n1Cc1ccccc1	Ecoli rRNA inh -36 | AID977621 inactive
Cc1ccc(C(=O)Nc2cccc3[nH]c(C(F)(F)F)nc23)cc1	Ecoli rRNA inh -24 | AID977621 inactive
COc1ccc(CN2CCC3CC2c2cc(Cl)ccc23)cc1 (stereo unspecified)	Ecoli rRNA inh -21 | AID977621 inconclusive | AID977628 inconclusive
Cc1c(Cc2ccc3c(c2)OCO3)sc(NC(=O)c2ccc3ccccc3c2)c1C(N)=O	none (no result: PDI turbidity, PvdQ acylase)
CCCN1C[C@H](C)[C@H](OC)CN(C)C(=O)c2cc(NS(=O)(=O)c3cn(C)cn3)ccc2OC[C@@H]1C	none (no result: PDI turbidity, HIV Env fusion, PvdQ acylase)
CCOC(=O)c1cnc2ccccc2c1Nc1ccc2c(c1)OCCO2	none
C(=C\c1ccc(C2[C@H]3CNC[C@@H]2N3Cc2nccs2)cc1)/c1ccccc1 (stereo partly specified)	Ecoli rRNA inh -21! (no result: PDI turbidity, HIV Env fusion, PvdQ acylase) | AID977628 inconclusive
Cc1ccc2cccc(OCc3ccccc3)c2n1	Ecoli rRNA inh -26 (no result: PvdQ acylase) | AID977621 inactive | AID977628 inactive
COc1ccc(NC(=O)Nc2cccc3c2O[C@@H](CN(C)S(=O)(=O)c2ccc(Cl)cc2)[C@H](C)CN([C@H](C)CO)C3=O)cc1	none (no result: PDI turbidity, PvdQ acylase, FN deposit inh) | AID977628 inconclusive
CC(C)NC(=O)N(C)C[C@H]1OCCCC[C@@H](C)Oc2ccc(NC(=O)Nc3cccc4ccccc34)cc2C(=O)N([C@@H](C)CO)C[C@H]1C	Ecoli rRNA inh -31 (no result: PDI turbidity, PvdQ acylase) | AID977628 inconclusive
Cc1ccccc1CSc1nnc(-c2ccncc2)o1	Ecoli rRNA inh -19 | AID977628 inconclusive
c1cncc(-c2nc3cc4ccccc4cc3[nH]2)c1	Ecoli rRNA inh -26 (no result: HIV Env fusion, FN deposit inh) | AID977621 inactive
CC1(c2nnc(-c3ccncc3)o2)CC(c2c(Cl)cccc2Cl)=NO1 (stereo unspecified)	none
Cc1ccc(S(=O)(=O)NCC[C@H]2CC[C@@H](NC(=O)c3cnccn3)[C@H](CO)O2)cc1	none (no result: PDI turbidity, PvdQ acylase, FN deposit inh)
C[C@@H]1CN([C@@H](C)CO)C(=O)c2cc(NC(=O)Nc3ccccc3)ccc2O[C@@H](C)CCCCO[C@@H]1CN(C)S(=O)(=O)c1cccs1	none (no result: PDI turbidity, PvdQ acylase)
CCN1C(=O)[C@H]2[C@@H](c3ccc(C)cc3)N3C(=O)N(c4cccc(Cl)c4)C(=O)[C@@]3(Cc3ccccc3)[C@H]2C1=O	none
CCC(CO)Oc1cc(NC(=O)c2ccc(F)cc2)c2ncn(C(C)C)c2c1 (stereo unspecified)	none
CN1CCSc2ccc(C(=O)Nc3cccc(F)c3)cc21	Ecoli rRNA inh -23 | AID977621 inactive | AID977628 inactive
CCN1CCN(CCOc2ccc(Cl)cc2)CC1	none
Cc1cc(C(=O)COC(=O)c2ccc(O)cc2)c(C)n1CC(F)(F)F	Ecoli rRNA inh -20 | AID977621 inactive | AID977628 inactive
Cc1ccccc1S(=O)(=O)N1CC(=O)N2[C@H](CO)[C@H](c3ccc(C#CCN(C)C)cc3)[C@@H]2C1	none (no result: PDI turbidity, HIV Env fusion, PvdQ acylase, FN deposit inh)
